We go through one substance from article PMC9112330 (ACS Infectious Diseases, 2022).

A short description of the data set: In vivo fluorescence bioimaging / biodistribution. The conditions noted are these: n = 2. Details: species or system mouse. In short, it runs like this: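 AF680 was attached through a cysteine inserted between the PNA and the dendron, by maleimide coupling. Two NMRI-nu mice received 200 μL of 10 μM labelled conjugate. Under 2% isoflurane, epifluorescence was imaged at 675/720 nm from pre-injection to 48 h, followed by an ex vivo organ scan. Body and kidney ROI signals were expressed as % of initial signal (Y0, from linear regression of the first three points), and half-life came from one-phase decay fit.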

For the substance “H-(Gbu)8-(DAB)4-(DAB)2-DAB-Cys(AF680)-CTCATACTCT-NH2 [AF680-PNA4897]”, for the setting “ex vivo scan of excised organs 48 h post i.v. administration”, the “organ accumulation of remaining fluorescence” value was “accumulated predominantly in the kidney and in the liver”. In addition, the “time to distribution in the whole body” value (i.v. tail vein, 200 μL of 10 μM, nude mice, near-IR fluorescence imaging) is below 5 min.
